Like-named read-outs stand apart in the source and are kept apart here.
Tests used:
[1] = WST-1 cytotoxicity assay in uninfected HCT-8 cells; type: cell-based; conditions: human
In short: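 HCT-8 cells (5 × 10⁴/well) were grown overnight at 37 °C, 5% CO₂ in phenol-red-free RPMI-1640 with added glucose, bicarbonate, pyruvate and 10% heat-inactivated FBS. They were treated with test compound (20 μM screen or dose range) or DMSO for 48 h. WST-1 was then added for 1 h at 37 °C in the dark, and absorbance read at 440 nm (reference 690 nm). % toxicity = (OD_DMSO − OD_compound)/OD_DMSO × 100. IC50 by nonlinear regression of triplicate means.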

[2] = WST-1 cytotoxicity assay in uninfected HFF cells; type: cell-based; conditions: human
[3] = tested on: T. gondii type I RH strain; test: In vitro T. gondii type I RH; type: cell-based, Toxoplasma gondii; conditions: for reduction of T. gondii parasite growth: 11 μM, added immediately after infection, 48 h, HFF cells; for SI T. gondii (selectivity index): SI = IC50 HCT-8 (or HFF)/IC50 parasite (at 0 h p.i.); for IC50: Toxoplasma gondii, HFF
In short: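 Single-concentration screen: confluent HFF monolayers in IMDM were infected with about 5 × 10³ RH-YFP tachyzoites per well, and test compound (11 μM final, in DMSO) was added immediately. Controls were atovaquone at 0.5 μM, DMSO vehicle and uninfected background wells. After 48 h at 37 °C with 5% CO₂, YFP was quantified from 9 thresholded 20× images per well. Percent inhibition was taken against DMSO; triplicates, repeated at least thrice.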

C. parvum AUCP-1 isolate = test: In vitro C. parvum growth inhibition in HCT-8 cells, immunofluorescence assay; type: cell-based, Cryptosporidium parvum; conditions: for IC50: Cryptosporidium parvum; for SI C. parvum (selectivity index): SI = IC50 HCT-8 (or HFF)/IC50 parasite (at 0 h p.i.)
In short: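 Confluent HCT-8 monolayers in supplemented RPMI-1640 infected with 10⁵ freshly excysted sporozoites per well. […] After 72 h, cells were fixed in methanol-acetic acid (9:1), permeabilised, blocked with 5% goat serum and stained overnight at 4 °C with fluorescein anti-C. parvum antibody. Imaged at 20×, triplicates, three assays, nonlinear regression IC50; SI = host-cell IC50/parasite IC50 (0 h p.i.).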

[4] = tested on: T. gondii type II ME49 strain; test: In vitro T. gondii type II ME49; type: cell-based; conditions: Toxoplasma gondii, HFF, 48 h, read-out: IC50 against T. gondii Type II (ME49) in HFF cells
[5] = tested on: T. gondii Type II (ME49) cysts in rats' brains; type: in vivo, Toxoplasma gondii; conditions: JS-2-41 3 mg/kg; for reduction in the number of Toxoplasma cysts in the brain: infected rats, 14 days of treatment, JS-2-44 4 mg/kg i.p.; for decrease in brain cysts compared to untreated rats: male Brown Norway rats, i.p. daily for 14 days, JS-2-44 4 mg/kg
In short: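 Male Brown Norway rats, 4 weeks old, were acclimatised 7 days, then inoculated i.m. with 5 × 10⁴ ME49 tachyzoites in 0.1 ml PBS. Once brain cysts were confirmed in two untreated rats, groups (n = 3) received daily i.p. test compound or atovaquone (5 mg/kg) in 0.2 ml 5% DMSO/PBS for 2 weeks; untreated rats got vehicle. Brains were homogenised in 5 ml PBS, cysts counted in 50 μl on 3 slides (10×) and scaled to total volume. One-way ANOVA with Dunnett.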

[6] = read-out: Parasite IC50 T. gondii 0h p.i
[7] = read-out: Parasite IC50 T. gondii 2h p.i
[8] = HCT-8, read-out: Parasite IC50 C. parvum 0h p.i
[9] = HCT-8, read-out: Parasite IC50 C. parvum 2h p.i

| IC50 (C. parvum AUCP-1 isolate; [8]) [µM] | IC50 (C. parvum AUCP-1 isolate; [9]) [µM] | SMILES | IC50 at 48 h [1] [µM] | IC50 at 48 h [2] [µM] | reduction of T. gondii parasite growth [3] | IC50 [3, 6] [µM] | IC50 [3, 7] [µM] | SI C. parvum (selectivity index) (C. parvum AUCP-1 isolate) | also measured |
| --- | --- | --- | --- | --- | --- | --- | --- | --- | --- |
|  |  | CC(C)(NC(=O)c1cc2c(F)cc(F)cc2[nH]1)c1cn(Cc2ccccc2)nn1 [JS-2-18, N-(2-(1-Benzyl-1H-1,2,3-triazol-4-yl)propan-2-yl)-4,6-difluoro-1H-indole-2-carboxamide] | 205 |  |  |  |  |  |  |
|  |  | CC(C)(NC(=O)c1cc2c(Cl)cc(Cl)cc2[nH]1)c1cn(C23CC4CC(CC(C4)C2)C3)nn1 [JS-2-31, N-(2-(1-(Adamantan-1-yl)-1H-1,2,3-triazol-4-yl)propan-2-yl)-4,6-dichloro-1H-indole-2-carboxamide] |  | 135 | over 50% | 7.88 | 12.1 |  | SI T. gondii (selectivity index) [3]: 17.15 |
|  |  | O=C1C(O)=C([C@H]2CC[C@H](c3ccc(Cl)cc3)CC2)C(=O)c2ccccc21 [ATQ, atovaquone, reference compound] |  |  |  | 0.084 | 0.087 |  |  |
|  |  | CC(C)(NC(=O)c1cc2c(F)cc(F)cc2[nH]1)c1cn(Cc2ccc(Cl)c(Cl)c2)nn1 [JS-2-43, N-(2-(1-(3,4-Dichlorobenzyl)-1H-1,2,3-triazol-4-yl)propan-2-yl)-4,6-difluoro-1H-indole-2-carboxamide] | 174 |  |  |  |  |  |  |
| 8.32 | 8.59 | CC(C)(NC(=O)c1cc2c(Cl)cc(Cl)cc2[nH]1)c1cn(Cc2ccccc2Cl)nn1 [JS-2-28, 4,6-Dichloro-N-(2-(1-(2-chlorobenzyl)-1H-1,2,3-triazol-4-yl)propan-2-yl)-1H-indole-2-carboxamide] | 233 | 209 | over 50% | 11.6 | 19.2 | 28.05 |  |
|  |  | C#CC(C)(C)NC(=O)c1cc2c(F)cc(F)cc2[nH]1 [JS-2-15, 4,6-Difluoro-N-(2-methylbut-3-yn-2-yl)-1H-indole-2-carboxamide] | 109 |  |  |  |  |  |  |
|  |  | CC1(C)COC(c2ccc(-c3cn(C45CC6CC(CC(C6)C4)C5)nn3)cc2)OC1 [JS-2-41, 1-(Adamantan-1-yl)-4-(4-(5,5-dimethyl-1,3-dioxan-2-yl)phenyl)-1H-1,2,3-triazole] |  | 168 | over 50% | 1.94 | 2.15 |  | IC50 [4]: 1.5 µM; reduction in the number of Toxoplasma cysts in the brain [5]: over 90%; decrease in brain cysts compared to untreated rats [5]: 10 fold |
| 7.63 | 9.12 | CC(C)(NC(=O)c1cc2c(Cl)cc(Cl)cc2[nH]1)c1cn(Cc2ccc(Cl)c(Cl)c2)nn1 [JS-2-44, 4,6-Dichloro-N-(2-(1-(3,4-dichlorobenzyl)-1H-1,2,3-triazol-4-yl)propan-2-yl)-1H-indole-2-carboxamide] | 210 | 209 |  | 2.95 | 3.24 | 27.48 | IC50 [4]: 10.6 µM; reduction in the number of Toxoplasma cysts in the brain [5]: over 90%; decrease in brain cysts compared to untreated rats [5]: 10 fold |
|  |  | CC(C)(NC(=O)c1cc2c(F)cc(F)cc2[nH]1)c1cn(Cc2ccccc2Cl)nn1 [JS-2-25, N-(2-(1-(2-Chlorobenzyl)-1H-1,2,3-triazol-4-yl)propan-2-yl)-4,6-difluoro-1H-indole-2-carboxamide] | 107 |  |  |  |  |  |  |
| 220 | 227 | NC[C@@H]1O[C@H](O[C@H]2[C@@H](O)[C@H](O[C@@H]3[C@@H](O)[C@H](N)C[C@H](N)[C@H]3O[C@H]3O[C@H](CO)[C@@H](O)[C@H](O)[C@H]3N)O[C@@H]2CO)[C@H](N)[C@@H](O)[C@@H]1O [PMO, paromomycin, reference compound] |  |  |  |  |  |  |  |
|  |  | CC(C)(NC(=O)c1cc2c(F)cc(F)cc2[nH]1)c1cn(C23CC4CC(CC(C4)C2)C3)nn1 [JS-2-19, N-(2-(1-(Adamantan-1-yl)-1H-1,2,3-triazol-4-yl)propan-2-yl)-4,6-difluoro-1H-indole-2-carboxamide] |  | 108 | over 50% | 8.51 | 10.6 |  | SI T. gondii (selectivity index) [3]: 12.66 |
| 5.05 | 5.86 | CC(C)(NC(=O)c1cc2c(Cl)cc(Cl)cc2[nH]1)c1cn(Cc2cccc(Cl)c2)nn1 [JS-2-30, 4,6-Dichloro-N-(2-(1-(3-chlorobenzyl)-1H-1,2,3-triazol-4-yl)propan-2-yl)-1H-indole-2-carboxamide] | 193 | 268 | over 50% | 5.43 | 6.32 | 38.16 |  |
| 12.3 | 12.5 | C#CC(C)(C)NC(=O)c1cc2c(Cl)cc(Cl)cc2[nH]1 [JS-2-22, 4,6-Dichloro-N-(2-methylbut-3-yn-2-yl)-1H-indole-2-carboxamide] | 101 |  |  |  |  | 8.24 |  |
| 9.37 | 10.7 | CC(C)(NC(=O)c1cc2c(Cl)cc(Cl)cc2[nH]1)c1cn(Cc2ccccc2)nn1 [JS-2-27, N-(2-(1-Benzyl-1H-1,2,3-triazol-4-yl)propan-2-yl)-4,6-dichloro-1H-indole-2-carboxamide] | 254 |  |  |  |  | 27.09 |  |
|  |  | c1ccc(-c2cn(C34CC5CC(CC(C5)C3)C4)nn2)cc1 [JS-2-40, 1-(Adamantan-1-yl)-4-phenyl-1H-1,2,3-triazole] | 135 |  |  |  |  |  |  |
